The EternaBench riboswitch data

Test system: MS2 coat protein
Assay: apparent Kd, MS2 coat protein; higher = weaker binding; RNA-MaP array; FMN 200 µM where present
Method in brief: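 Stalled E. coli RNA polymerase produced the designs on Illumina sequencing-chip clusters. SNAP-549-labelled MS2 coat protein was added from 0.7 or 1.5 nM, doubling to 3 µM, without and then with constant ligand, in 100 mM Tris-HCl pH 7.5, 80 mM KCl, 4 mM MgCl2, BSA, DTT, yeast tRNA and Tween-20. The apparent Kd is the median of filtered per-cluster fits of green signal normalised to red-channel RNA signal and control-cluster median Fmax.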

[1] = designed as: ON switch for flavin mononucleotide, no ligand
[2] = ligand present: flavin mononucleotide, designed as: ON switch for flavin mononucleotide
[3] = designed as: OFF switch for flavin mononucleotide, no ligand
[4] = ligand present: flavin mononucleotide, designed as: OFF switch for flavin mononucleotide

Sequence: GGGUACGUCGGAGGAUAUCAUGUAAAUACAUGAGGAUCACCCAUGUCGAUGGAGACAUCGGAGAUUGAGAAGGCCGAUGUACCG
- apparent Kd [1]: 192 nM
- apparent Kd [2]: 8.89 nM

Sequence: GGGUGCAUCGGAGGAUAUCAUGUAAAUACAUGAGGAUCACCCAUGUCGAUGGAGACAUCGGAGAUUGAGAAGGCCGAUGUACCG
- apparent Kd [1]: 172 nM
- apparent Kd [2]: 8.99 nM

Sequence: GGGUGGCGUAGAGGAUAUGUGGUACAUGAGGAUCACCCAUGUGCAUAUGAUGUUCGUGUGUCUUCAUAGAAGGCUACGUCGCUA
- apparent Kd [1]: 97 nM
- apparent Kd [2]: 63 nM

Sequence: GGGUGGCGUAGAGGAUAUGUGGUACAUGAGGAUCACCCAUGUGCAUAUGAUGUUCGUGUUUAUGUAUAGAAGGCUACGUCGCUA
- apparent Kd [1]: 12.5 nM
- apparent Kd [2]: 12.3 nM

Sequence: GGUACCUUCACAGGAUAUGCUAUGGUUUCCGUAGCAGAAGGGUGAUACAUGAGGAUCACCCAUGUGGUGCCAGGGCGUGAGCCC
- apparent Kd [1]: 387 nM
- apparent Kd [2]: 293 nM

Sequence: GGUACCUUUACAGGAUAUGCUAGCCUUUGGUUAGCAGAAGGGUGAUACAUGAGGAUCACCCAUGUGGUGCCAGGGCGUGAGCCC
- apparent Kd [1]: 79.2 nM
- apparent Kd [2]: 447 nM

Sequence: GGUACUCAAAGAGUACCAAUACGAACAUGAGGAUCACCCAUGUAGGAUAUGCUACUAAAAGAGUAGCAGAAGGACAUGUGCCUA
- apparent Kd [3]: 13.5 nM
- apparent Kd [4]: 75.4 nM

Sequence: GGUACUCAAAGAGUACCAAUACGAACAUGAGGAUCACCCAUGUAGGAUAUGCUACUCAAAGAGUAGCAGAAGGACAUGUGCCUA
- apparent Kd [3]: 19.1 nM
- apparent Kd [4]: 106 nM

Sequence: GGUACUCAAAGAGUACCAAUACGAACAUGAGGAUCACCCAUGUAGGAUAUGCUAUCGAAACGAUAGCAGAAGGACAUGUGCCUU
- apparent Kd [3]: 26.4 nM
- apparent Kd [4]: 218 nM

Sequence: GGUAGAGACGUUAACAUGAGGAUCACCCAUGUCGAAGGAGAUGAGGAUAUCGUAUACGAUGUAUAUGAGAAGGCAUGGUCUGCC
- apparent Kd [1]: 24.4 nM
- apparent Kd [2]: 11.7 nM

Sequence: GGUAGAGAGCAGGAUAUCUUGGGUAAGUAUCGUAGAGAAGGGCUCACAUGAGGAUCACCCAUGUGGUCCAAGAU
- apparent Kd [3]: 15.5 nM
- apparent Kd [4]: 34.2 nM

Sequence: GGUAUGUGAGGAUAUGGGAUUGUAGACAUGAGGAUCACCCAUGUCAUGUCCGAUCAUUGCCCAGAAGGUAUCCGCU
- apparent Kd [3]: 25.6 nM
- apparent Kd [4]: 27.1 nM

Sequence: GGUCCAACAUGAGGAUAUGGCACCUUAUUGGUGCCAGAAGGCAUGUCUAUAGACAUGAGGAUCACCCAUGUAAUAAAUUGGACC
- apparent Kd [1]: 689 nM
- apparent Kd [2]: 47.8 nM

Sequence: GGUCCACAUGAGGAUCACCCAUGUUAGGAUAUCUCGCCCGAGUCCAUAUGGGCCGGGCAGAGAAGGAAUGUGAA
- apparent Kd [3]: 21 nM
- apparent Kd [4]: 22.6 nM

Sequence: GGUCCAUUAUGAGGAUAUGGCACCUUAUUGGUGCCAGAAGGCAUGUGUAUUCACAUGAGGAUCACCCAUGUAAUAAAUUGGACC
- apparent Kd [1]: 87.2 nM
- apparent Kd [2]: 20 nM

Sequence: GGUCGUCACAUCUACAUGAGGAUCACCCAUGUCAAAAGACAUGAGGAUAUGCAUCCUAAUUGGAUGCAGAAGGCAUGGACGACC
- apparent Kd [1]: 1280 nM
- apparent Kd [2]: 66.8 nM

Sequence: GGUGCACGCACAGGAUAUCCGGCGGAGCUCGUCGGAGAAGGGUGACAUGAGGAUCACCCAUGUACGUGCAACCCAGUUUGAGGG
- apparent Kd [1]: 59.6 nM
- apparent Kd [2]: 28.5 nM

Sequence: GGUGCACGCACAGGAUAUCCGGCGGCGCUCGUCGGAGAAGGGUGACAUGAGGAUCACCCAUGUACGUGCAACUCAGUUUGAGUG
- apparent Kd [1]: 42.5 nM
- apparent Kd [2]: 33.9 nM

Sequence: GGUGGACAUGAGGAUCACCCAUGUGAGGAUAUCGGCUGGCUAGUGGCGGCUGGCUUCUCGAGAAGGCGCAUAGU
- apparent Kd [3]: 49.7 nM
- apparent Kd [4]: 72.5 nM

Sequence: GGUGUGGCAGGAUAUACAUCGAAGGGUGCAAAGGGCUCGGCACAUGAGGAUCACCCAUGUAGAAGGGCCUACCA
- apparent Kd [3]: 14.9 nM
- apparent Kd [4]: 20.7 nM

Sequence: GGUUAUUGCAAGGAUAUGCUUUUUUUUUAUUUUGCAGAAGGUGCAACAUGAGGAUCACCCAUGUUGGAGGGUUU
- apparent Kd [3]: 21.7 nM
- apparent Kd [4]: 31.9 nM

Sequence: GGUUGGCAGCUAGGAUAUGGGCGGUCACAUGAGGAUCACCCAUGUCAACAUCAAAACCAGAUUAACCAGAAGGAGCUGCGGGUU
- apparent Kd [1]: 14.8 nM
- apparent Kd [2]: 87.7 nM

Sequence: GGUUGGCGAGGAUAUACAUGAGGAUCACCCAUGUGGUCCUAAAAAAAAAUAAACCUUUGUAGAAGGCGCGGGUC
- apparent Kd [3]: 258 nM
- apparent Kd [4]: 290 nM
